Drawing on ChEMBL document CHEMBL1817651, “Neuroprotective effects of linarin through activation of the PI3K/Akt pathway in amyloid-β-induced neuronal cell death” (2011), this text covers Activity and inhibition for 1 compound.

The target of experiment [1] is Glycogen synthase kinase-3 beta (Rattus norvegicus) (UniProt P18266). As to the kind of experiment: Increase in GSK3 beta phosphorylation at Ser9 in amyloid beta-induced rat PC12 cells at 0.1 to 10 uM administered 1 hrs prior to amyloid beta challenge measured after 24 hrs by Western blotting. Conditions: PC-12. In kind it is cell-based. The procedure, abridged:
(§1)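 Lysates (20 or 30 µg) were run on 12% SDS-PAGE and immunoblotted for pSer9 GSK-3β and total GSK-3β (1:1000), with β-actin or GAPDH as loading control. Blots shown represent three independent experiments.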
(In western blotting, separated proteins are transferred to a membrane and probed.)

Experiment [2] has as its system PC-12. Kind of experiment: Cytoprotective activity in amyloid beta-induced apoptosis in rat PC12 cells at 10 uM administered 1 hr prior to amyloid beta challenge measured after 24 hrs by using Annexin V/PI staining based flow cytometric analysis. Format: functional. The procedure, abridged:
(§2)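 Cells were stained with Annexin V-FITC/PI for 15 min in the dark at room temperature and analysed by flow cytometry. Annexin+/PI− cells were scored early apoptotic and double-positive cells late apoptotic. Mean ± SD of triplicate independent experiments.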
A general note: Flow cytometry measures light scatter and fluorescence of single cells or particles in a stream.

For experiment [3], the system named is PC-12. As to the kind of experiment: Neuroprotective effect against amyloid beta-induced apoptosis in rat PC12 cells assessed as upregulation of PI3K-mediated Akt phosphorylation administered 1 hr prior to amyloid beta challenge measured after 24 hrs by Western blotting. In kind it is functional, cell-based. The essentials: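 Lysate protein (20 or 30 µg) was run on 12% SDS-PAGE and blotted to nitrocellulose. Blots were probed for p-Akt Ser473 and total Akt (1:1000), with β-actin or GAPDH as loading control, and detected by ECL. Densitometry, mean ± SD, triplicate.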

Experiment [4] deals with PC-12. As to the kind of experiment: Cytoprotective activity in amyloid beta-induced apoptosis in rat PC12 cells at 1 uM administered 1 hr prior to amyloid beta challenge measured after 24 hrs by using Annexin V/PI staining based flow cytometric analysis. Format: functional. The essentials: as §2
The subject of experiment [5] is PC-12. Kind of experiment: Neuroprotective effect against amyloid beta-induced rat PC12 cells assessed as increase of Bcl-2 expression at 0.1 to 10 uM administered 1 hrs prior to amyloid beta challenge measured after 24 hrs by Western blotting pretreated with PI3K inhibitor LY294002 before compound addition. Format: functional, cell-based. The procedure, abridged:
(§3)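 Lysates (20 or 30 µg) were separated on 12% gels, blotted and probed with anti-Bcl-2 (1:200), with β-actin or GAPDH as loading control. Detection was by ECL.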

In experiment [6] the test system is PC-12. Kind of experiment: Cytoprotective activity in amyloid beta-induced apoptosis in rat PC12 cells at 0.1 uM administered 1 hr prior to amyloid beta challenge measured after 24 hrs by using Annexin V/PI staining based flow cytometric analysis. In kind it is functional. The procedure, abridged: as §2
In experiment [7] the target is RAC-alpha serine/threonine-protein kinase (Rattus norvegicus) (UniProt P47196). Kind of experiment: Induction of PIK3-mediated Akt phosphorylation in amyloid beta-induced rat PC12 cells at 10 uM, treated 1 hrs prior to amyloid beta challenge measured after 24 hrs by Western blotting in presence of PI3K inhibitor LY294002 before compound addition. The settings on record: PC-12. In kind it is cell-based. The procedure, abridged: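 Lysates (20 or 30 µg) were run on 12% SDS-PAGE and immunoblotted for p-Akt and total Akt (1:1000) with ECL detection. Densitometry, mean ± SD of triplicate experiments.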

Experiment [8] concerns PC-12. As to the kind of experiment: Inhibition of amyloid beta-induced mitochondrial dysfunction in rat PC12 cells at 0.1 to 10 uM administered 1 hr prior to amyloid beta challenge measured after 24 hrs using JC1 fluorescent dye based flow cytometeric analysis. In kind it is functional, cell-based. The procedure, abridged:
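Cells were loaded with JC-1 for 20 min at 37 °C, pelleted at 600g, resuspended in PBS and analysed by flow cytometry on FL1 (525 nm) and FL2 (575 nm). Membrane potential was expressed as the green/red fluorescence ratio. Mean ± SD, triplicate.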

Experiment [9] addresses T1, Acetylcholinesterase (Rattus norvegicus) (UniProt P37136).
T1 sequence (whole entry): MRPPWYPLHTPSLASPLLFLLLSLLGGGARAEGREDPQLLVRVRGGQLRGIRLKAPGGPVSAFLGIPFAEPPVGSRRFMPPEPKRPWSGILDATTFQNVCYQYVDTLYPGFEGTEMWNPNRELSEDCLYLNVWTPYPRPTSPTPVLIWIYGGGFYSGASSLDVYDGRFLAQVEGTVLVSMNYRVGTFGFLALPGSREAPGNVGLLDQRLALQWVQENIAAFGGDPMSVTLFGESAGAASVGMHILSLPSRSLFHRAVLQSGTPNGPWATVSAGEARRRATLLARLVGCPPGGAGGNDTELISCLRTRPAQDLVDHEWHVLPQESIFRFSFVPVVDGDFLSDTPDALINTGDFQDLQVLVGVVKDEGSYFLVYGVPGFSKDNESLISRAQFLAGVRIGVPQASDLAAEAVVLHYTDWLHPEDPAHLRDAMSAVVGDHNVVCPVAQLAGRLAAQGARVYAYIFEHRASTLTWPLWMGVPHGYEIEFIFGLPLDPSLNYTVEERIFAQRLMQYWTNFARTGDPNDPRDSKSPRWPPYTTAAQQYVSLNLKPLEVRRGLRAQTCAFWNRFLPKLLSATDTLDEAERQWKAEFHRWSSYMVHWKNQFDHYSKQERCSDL
As to the kind of experiment: Inhibition of AChE activity in amyloid beta25-35-induced rat PC12 cells at 0.1 to 10 uM, 1 hrs prior to induction after 24 hrs by Ellman assay. Conditions: PC-12. In kind it is cell-based. The essentials:
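Rat PC12 cells in DMEM/10% FBS, serum-starved 12 h, were pretreated 1 h, then exposed 24 h to 30 µM Aβ25-35 (1 mM in water, pre-aggregated 72 h at 37 °C). Lysates were made in high ionic strength buffer (1 M NaCl, Triton X-100, EDTA) and spun 12,000 rpm 20 min at 4 °C. AChE activity in the supernatant was read by Ellman method; three independent experiments.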
On the technique in general: In Ellman's method for cholinesterases, released thiocholine reacts with DTNB.

In experiment [10] the target is Glycogen synthase kinase-3 beta (Rattus norvegicus) (UniProt P18266). As to the kind of experiment: Increase in GSK3 beta phosphorylation at Ser9 in amyloid beta-induced rat PC12 cells at 0.1 to 10 uM administered 1 hrs prior to amyloid beta challenge measured after 24 hrs by Western blotting pretreated with PI3K inhibitor LY294002 before compound addition. Format: cell-based. Conditions: PC-12. The essentials: as §1

The subject of experiment [11] is PC-12. Kind of experiment: Inhibition of amyloid beta-induced apoptosis in rat PC12 cells assessed as decrease in caspase-3 dependent cleavage of Ac-DEVD-pNA administered 1 hr prior to amyloid beta challenge measured after 24 hrs by spectrophotometric analysis. Format: functional, cell-based. The essentials:
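Released pNA was read at 405 nm. Activity was normalised to protein and expressed as fold over control cells. Mean ± SD of triplicate experiments.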

Experiment [12] has as its system PC-12. Kind of experiment: Neuroprotective activity in amyloid beta-induced cytotoxicity in rat PC12 cells assessed as cell viability pretreated 1 hrs prior to amyloid beta challenge measured after 24 hrs by MTT assay. Format: functional, cell-based. The procedure, abridged:
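PC12 cells at 0.5 × 10^4 per well, serum-starved 12 h, then pretreated 1 h with 0.1, 1.0 or 10 µM. Viability was read by MTT (5 mg/ml, 4 h, 37 °C), with formazan dissolved in DMSO and A570 measured. Mean ± SD of triplicate experiments.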

Experiment [13] relates to PC-12. As to the kind of experiment: Cytoprotective activity in amyloid beta-induced apoptosis in rat PC12 cells administered 1 hr prior to amyloid beta challenge measured after 24 hrs by using Annexin V/PI staining based flow cytometric analysis. In kind it is functional, cell-based. The essentials:
as §2

Experiment [14] deals with PC-12. Kind of experiment: Neuroprotective activity in amyloid beta-induced rat PC12 cells assessed as increase of Bcl-2 expression at 0.1 to 10 uM administered 1 hrs prior to amyloid beta challenge measured after 24 hrs by Western blotting. In kind it is functional, cell-based. The essentials:
as §3

The structures appear in SMILES notation. Active and inactive are the calls of the source. No cut-off for these calls is given here.

Sequence of Glycogen synthase kinase-3 beta (Rattus norvegicus) (P18266 whole entry, looked up): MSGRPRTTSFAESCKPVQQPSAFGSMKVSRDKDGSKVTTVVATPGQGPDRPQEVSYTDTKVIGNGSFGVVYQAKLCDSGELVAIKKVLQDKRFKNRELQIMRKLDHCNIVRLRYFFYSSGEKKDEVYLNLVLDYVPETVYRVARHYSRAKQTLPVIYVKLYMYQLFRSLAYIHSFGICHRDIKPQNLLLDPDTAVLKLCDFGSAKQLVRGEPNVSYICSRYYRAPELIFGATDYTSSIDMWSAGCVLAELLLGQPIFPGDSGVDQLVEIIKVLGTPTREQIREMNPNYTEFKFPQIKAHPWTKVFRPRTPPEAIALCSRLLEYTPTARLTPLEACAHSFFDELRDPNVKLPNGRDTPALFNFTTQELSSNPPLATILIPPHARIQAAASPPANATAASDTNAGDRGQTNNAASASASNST
Sequence of RAC-alpha serine/threonine-protein kinase (Rattus norvegicus) (P47196 whole entry): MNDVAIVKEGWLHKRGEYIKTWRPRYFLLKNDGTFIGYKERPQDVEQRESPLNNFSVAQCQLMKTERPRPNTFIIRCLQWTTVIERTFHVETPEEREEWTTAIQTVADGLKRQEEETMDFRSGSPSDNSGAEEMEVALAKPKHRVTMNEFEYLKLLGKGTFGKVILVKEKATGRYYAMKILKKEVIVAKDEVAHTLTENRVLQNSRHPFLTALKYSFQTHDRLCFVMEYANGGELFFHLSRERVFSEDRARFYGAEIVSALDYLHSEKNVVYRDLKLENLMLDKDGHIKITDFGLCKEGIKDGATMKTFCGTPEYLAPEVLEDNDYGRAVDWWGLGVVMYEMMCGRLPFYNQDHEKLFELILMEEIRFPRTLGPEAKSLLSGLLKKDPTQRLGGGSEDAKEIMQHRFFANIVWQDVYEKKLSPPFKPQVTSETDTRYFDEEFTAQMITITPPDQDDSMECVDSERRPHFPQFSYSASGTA

For the compound `COc1ccc(-c2cc(=O)c3c(O)cc(O[C@@H]4O[C@H](CO[C@@H]5O[C@@H](C)[C@H](O)[C@@H](O)[C@H]5O)[C@@H](O)[C@H](O)[C@H]4O)cc3o2)cc1` [ACACIIN], the result (in [1]; in the experiment on PC-12 [3]; in the experiment on PC-12 [14]) was Active. Also, the Activity is 7.32% in the experiment on PC-12 [2]; 11.57% with PC-12 [4]; 20.52% in the experiment on PC-12 [6]; “Dose-dependent effect” in the experiment on PC-12 [12]; “Dose-dependent effect” in the experiment on PC-12 [13]. The result (in the experiment on PC-12 [5]; in experiment [7]; in [10]) was inactive. In addition, the inhibition entry (in the experiment on PC-12 [8]; in experiment [9]) was “Active” throughout. Moreover, the inhibition entry in the experiment on PC-12 [11] is “Dose-dependent effect”.
